# Measured values as given in publication PMC12339990 (Scientific Reports, 2025).
# Entries after “also recorded” stand apart in the source; their conditions may differ.
# Tests used:
# Design in all cases: species or system Syrian hamsters (Mesocricetus auratus)
# recombinant MSP (rMSP) = biological target: T1, recombinant MSP (rMSP) (Mesocricetus auratus, UniProt Q9QXU1); experiment: Fluorescence ligand binding / competitive displacement of probe 1-AMA from rMSP; settings: for binding / competitor activity with rMSP in fluorescent-probe assay (in words): probe 1-AMA
# T1 sequence (Q9QXU1 16-172): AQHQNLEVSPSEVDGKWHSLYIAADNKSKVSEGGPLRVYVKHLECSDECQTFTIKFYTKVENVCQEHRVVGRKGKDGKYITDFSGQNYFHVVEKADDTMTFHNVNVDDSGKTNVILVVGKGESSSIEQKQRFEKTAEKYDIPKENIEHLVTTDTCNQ
# In short: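 rMSP was expressed in E. coli BL21(DE3) with 1 mM IPTG and purified by Ni-NTA and Sephadex G-75. Assays used 2 µM protein in 20 mM Tris-HCl pH 7.4 at 25 °C, excitation 295 nm, emission read at 485 nm. For Kd, 1-AMA (1 mM methanol stock) was titrated and fitted against free probe, assuming 1:1 binding and fully active protein. Competitors (0.25–40 µM) displaced 2 µM probe. IC50 was taken at half-maximal fluorescence; Ki = IC50/(1+[L]/Kd).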
# recombinant FLP (rFLP) = biological target: T2, recombinant FLP (rFLP) (Mesocricetus auratus, UniProt Q99MG7); experiment: Fluorescence ligand binding / competitive displacement of probe 1-NPN from rFLP; settings: for binding / competitor activity with rFLP in fluorescent-probe assay (in words): probe 1-NPN
# T2 sequence (Q99MG7 17-172): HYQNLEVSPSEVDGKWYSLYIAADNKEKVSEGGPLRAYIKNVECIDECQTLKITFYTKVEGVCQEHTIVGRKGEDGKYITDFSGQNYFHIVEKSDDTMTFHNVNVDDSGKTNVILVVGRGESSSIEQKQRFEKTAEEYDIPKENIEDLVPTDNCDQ
# In short: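 rFLP was expressed in E. coli BL21(DE3) with 1 mM IPTG and purified by Ni-NTA and Sephadex G-75. Assays used 2 µM protein in 20 mM Tris-HCl pH 7.4 at 25 °C, excitation 295 nm, emission read at 425 nm. For Kd, 1-NPN (1 mM methanol stock) was titrated and fitted against free probe, assuming 1:1 binding and fully active protein. Competitors (0.25–40 µM) displaced 2 µM probe. IC50 was taken at half-maximal fluorescence; Ki = IC50/(1+[L]/Kd).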
# rMSP = biological target: T3, rMSP (Mesocricetus auratus, UniProt Q9QXU1); experiment: IBMP binding detected by GC-MS of protein peak after gel-filtration; settings: ~7.2 mM IBMP, ~200 µM protein, 25 °C 1 h, Sephadex-G-25, DCM extract
# T3 sequence (Q9QXU1 16-172): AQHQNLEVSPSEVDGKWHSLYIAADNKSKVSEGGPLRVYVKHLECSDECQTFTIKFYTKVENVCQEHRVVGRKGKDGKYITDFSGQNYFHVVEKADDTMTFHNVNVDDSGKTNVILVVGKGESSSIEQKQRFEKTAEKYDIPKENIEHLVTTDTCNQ
# In short: (§1)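 The protein–IBMP mix was incubated on a rotary shaker, with chymotrypsin as negative control. After G-25 elution, fractions of the first OD280 peak were mixed with dichloromethane, vortexed and held overnight at −20 °C. The lower organic phase was analyzed by GC-MS: 2 µl splitless, helium 1 ml/min, oven 50→300 °C stepwise, 70 eV ionization, total ion current mode.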
# [1] = biological target: T4, nMSP (mixture of three natural MSP forms) (Mesocricetus auratus, UniProt Q9QXU1); experiment: as above; settings: ~7.2 mM IBMP, ~200 µM protein, 25 °C 1 h, Sephadex-G-25, DCM extract
# T4 sequence (Q9QXU1 16-172): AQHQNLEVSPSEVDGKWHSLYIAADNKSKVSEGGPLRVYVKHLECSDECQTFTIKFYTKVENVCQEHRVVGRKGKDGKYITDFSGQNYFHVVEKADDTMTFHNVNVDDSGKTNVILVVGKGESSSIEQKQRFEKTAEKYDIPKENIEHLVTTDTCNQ
# In short: as §1
# rFLP = biological target: T5, rFLP (Mesocricetus auratus, UniProt Q99MG7); experiment: as above; settings: ~7.2 mM IBMP, ~200 µM protein, 25 °C 1 h, Sephadex-G-25, DCM extract
# T5 sequence (Q99MG7 17-172): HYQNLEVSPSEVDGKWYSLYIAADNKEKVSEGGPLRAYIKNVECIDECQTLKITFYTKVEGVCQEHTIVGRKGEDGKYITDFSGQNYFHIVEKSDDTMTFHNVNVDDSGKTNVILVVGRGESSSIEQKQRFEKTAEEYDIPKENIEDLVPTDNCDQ
# In short: as §1
# 24 kDa MSP = biological target: T6, 24 kDa MSP (Mesocricetus auratus, UniProt Q9QXU1); experiment: Lectin binding
# T6 sequence (Q9QXU1 16-172): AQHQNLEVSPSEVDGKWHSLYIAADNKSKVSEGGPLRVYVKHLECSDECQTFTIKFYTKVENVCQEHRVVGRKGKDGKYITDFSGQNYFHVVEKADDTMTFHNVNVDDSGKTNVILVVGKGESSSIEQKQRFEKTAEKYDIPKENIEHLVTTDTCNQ
# In short: (§2)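 Natural MSP, a mixture of three forms purified from adult male submandibular gland, was tested with a digoxigenin-labelled lectin kit (GNA, SNA, MAA, DSA, PNA). It was also passed through Con A, WGA and jacalin affinity columns. Unbound fractions and fractions eluted with lectin-specific sugars were checked for MSP forms by SDS-PAGE.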
# 30 kDa MSP = biological target: T7, 30 kDa MSP (Mesocricetus auratus, UniProt Q9QXU1); experiment: Lectin binding
# T7 sequence (Q9QXU1 16-172): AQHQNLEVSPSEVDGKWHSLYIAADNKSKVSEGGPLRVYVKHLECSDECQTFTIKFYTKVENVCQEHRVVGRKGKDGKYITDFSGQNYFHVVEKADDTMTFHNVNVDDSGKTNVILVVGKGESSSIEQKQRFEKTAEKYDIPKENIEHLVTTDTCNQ
# In short: as §2
Molecule,binding / competitor activity with rMSP in fluorescent-probe assay (in words) (recombinant MSP (rMSP)),binding / competitor activity with rFLP in fluorescent-probe assay (in words) (recombinant FLP (rFLP)),further results
"Nc1cccc2cc3ccccc3cc12 [1-AMA, 1-aminoanthracene]",strong affinity,–,Kd (recombinant MSP (rMSP)): ~1860 nM
"c1ccc(Nc2cccc3ccccc23)cc1 [1-NPN, N-phenyl-1-naphthylamine]",–,strong affinity,Kd (recombinant FLP (rFLP)): ~1380 nM
C=CC(O)CCCCC (centres unmarked) [1-octen-3-ol],no competitor activity,no competitor activity,–
"O=C(O)c1cccc(O)c1O [2,3-dihydroxybenzoic acid]",no competitor activity,no competitor activity,–
"O=C(O)c1cc(O)ccc1O [2,5-dihrodoxy benzoic acid]",no competitor activity,no competitor activity,–
C[C@]12CC[C@@H]3c4ccc(O)cc4CC[C@H]3[C@@H]1CC[C@@H]2O [17β-estradiol],extremely weak competitors,extremely weak competitors,–
"COc1nccnc1CC(C)C [IBMP, 2-isobutyl-3-methoxypyrazine]",high affinity,high affinity,IBMP found by GC-MS in protein peak fraction (binding to rMSP) (rMSP): specific binding; also recorded: retain and specifically carry (i.e. bind) detectable levels; IBMP found by GC-MS in protein peak fraction (binding to nMSP) [1]: specific binding; also recorded: retain and specifically carry (i.e. bind) detectable levels; IBMP found by GC-MS in protein peak fraction (binding to rFLP) (rFLP): specific binding; also recorded: retain and specifically carry (i.e. bind) detectable levels
CC(=O)N(O)CCCCCNC(=O)CCC(=O)N(O)CCCCCNC(=O)CCC(=O)N(O)CCCCCN [deferoxamine],no competitor activity,no competitor activity,–
CCCCCCCCCCCCCCCCO [hexadecanol],no competitor activity,no competitor activity,–
CCCCCCCCCCCCCC(=O)O [myristic],no competitor activity,no competitor activity,–
CCCCCCCC/C=C\CCCCCCCC(=O)O [oleic],no competitor activity,no competitor activity,–
CCCCCCCCCCCCCCCC(=O)O [palmitic],no competitor activity,no competitor activity,–
CC(=O)[C@H]1CC[C@H]2[C@@H]3CCC4=CC(=O)CC[C@]4(C)[C@H]3CC[C@]12C [progesterone],extremely weak competitors,extremely weak competitors,–
CCCCCCCCCCCCCCCCCC(=O)O [stearic],no competitor activity,no competitor activity,–
C[C@]12CC[C@H]3[C@@H](CCC4=CC(=O)CC[C@@]43C)[C@@H]1CC[C@@H]2O [testosterone],extremely weak competitors,extremely weak competitors,–
"PNA: Peanut agglutinin, digoxigenin labeled (protein, UniProt P02872 24-273, looked up, digoxigenin label) Galactose-binding lectin: AETVSFNFNSFSEGNPAINFQGDVTVLSNGNIQLTNLNKVNSVGRVLYAMPVRIWSSATGNVASFLTSFSFEMKDIKDYDPADGIIFFIAPEDTQIPAGSIGGGTLGVSDTKGAGHFVGVEFDTYSNSEYNDPPTDHVGIDVNSVDSVKTVPWNSVSGAVVKVTVIYDSSTKTLSVAVTNDNGDITTIAQVVDLKAKLPERVKFGFSASGSLGGRQIHLIRSWSFTSTLITTTRRSIDNNEKKIMNMASA",–,–,Binding of lectin to 24 kDa MSP (in words) (24 kDa MSP): lack of binding; Binding of lectin to 30 kDa MSP (in words) (30 kDa MSP): lack of binding
